Experimental data: ChEMBL document CHEMBL1148770, “Conformation-activity relationship of neuropeptide S and some structural mutants: helicity affects their interaction with the receptor” (J Med Chem, 2007)
Square brackets hold non-standard residues; d marks the D form. Peptide text beside a SMILES is read from it. Aib = CC(C)(N)C(=O)O

Experiments:
[1] = molecular target: T1, Neuropeptide S receptor (Mus musculus) (UniProt Q8BZP8); assay: Agonist activity at mouse recombinant NPSR expressed in HEK293 cells assessed as calcium mobilization relative to baseline; format: functional, cell-based
T1 sequence (whole entry): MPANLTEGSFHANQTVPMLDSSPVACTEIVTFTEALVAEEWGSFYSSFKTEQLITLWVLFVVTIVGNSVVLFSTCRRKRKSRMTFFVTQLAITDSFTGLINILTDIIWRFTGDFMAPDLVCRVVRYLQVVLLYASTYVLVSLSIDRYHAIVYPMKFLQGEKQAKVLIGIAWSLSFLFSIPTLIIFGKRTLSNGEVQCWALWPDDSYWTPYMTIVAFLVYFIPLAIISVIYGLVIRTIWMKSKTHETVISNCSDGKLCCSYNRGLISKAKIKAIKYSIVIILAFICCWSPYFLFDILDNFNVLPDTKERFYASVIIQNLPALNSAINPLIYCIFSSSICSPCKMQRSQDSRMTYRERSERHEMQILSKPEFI
Summary of the method: (§1)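 HEK293 cells stably expressing mouse NPSR, grown in DMEM/10% FBS/2 mM glutamine/hygromycin at 37 °C, 5% CO2. Seeded 50,000 cells/well on poly-D-lysine; next day loaded 30 min at 37 °C with 3 µM Fluo-4 AM, 2.5 mM probenecid, 0.01% pluronic acid. Read in HBSS/20 mM HEPES/probenecid/Brilliant Black at ≈22 °C on FlexStation; peak fluorescence change as % baseline; logistic fit; ≥4 experiments in duplicate.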

Neuropeptide S receptor = molecular target: T2, Neuropeptide S receptor (Mus musculus, UniProt Q8BZP8); assay: Agonist activity at mouse recombinant NPSR expressed in HEK293 cells assessed as calcium mobilization; format: functional, cell-based; summary of the method: as §1
T2 sequence (Q8BZP8 whole entry): T1 sequence (whole entry)

Emax [1]	EC50 (Neuropeptide S receptor)	Compound
190%	0.0102 µM	CSCC[C@H](NC(=O)C(C)(C)NC(=O)[C@@H](NC(=O)CNC(=O)[C@@H](NC(=O)CNC(=O)[C@H](CC(N)=O)NC(=O)[C@H](CCCNC(=N)N)NC(=O)[C@H](Cc1ccccc1)NC(=O)[C@@H](N)CO)C(C)C)[C@@H](C)O)C(=O)N[C@@H](CCCCN)C(=O)N[C@@H](CCCCN)C(=O)N[C@H](C(=O)N[C@@H](CO)C(=O)N[C@@H](Cc1ccccc1)C(=O)N[C@@H](CCC(N)=O)C(=O)N[C@@H](CCCNC(=N)N)C(=O)N[C@@H](C)C(=O)N[C@@H](CCCCN)C(=O)N[C@@H](CO)C(=O)O)[C@@H](C)O (H-SFRNGVGT[Aib]MKKTSFQRAKS-OH)
191%	0.0151 µM	CSCC[C@H](NC(=O)[C@H](C)NC(=O)[C@@H](NC(=O)CNC(=O)[C@@H](NC(=O)CNC(=O)[C@H](CC(N)=O)NC(=O)[C@H](CCCNC(=N)N)NC(=O)[C@H](Cc1ccccc1)NC(=O)[C@@H](N)CO)C(C)C)[C@@H](C)O)C(=O)N[C@@H](CCCCN)C(=O)N[C@@H](CCCCN)C(=O)N[C@@H](C)C(=O)N[C@@H](CO)C(=O)N[C@@H](Cc1ccccc1)C(=O)N[C@@H](CCC(N)=O)C(=O)N[C@@H](CCCNC(=N)N)C(=O)N[C@@H](C)C(=O)N[C@@H](CCCCN)C(=O)N[C@@H](CO)C(=O)O (H-SFRNGVGTAMKKASFQRAKS-OH)
172%	0.0191 µM	CSCC[C@H](NC(=O)CNC(=O)[C@@H](NC(=O)CNC(=O)[C@@H](NC(=O)CNC(=O)[C@H](CC(N)=O)NC(=O)[C@H](CCCNC(=N)N)NC(=O)[C@H](Cc1ccccc1)NC(=O)[C@@H](N)CO)C(C)C)[C@@H](C)O)C(=O)N[C@@H](CCCCN)C(=O)N[C@@H](CCCCN)C(=O)N[C@@H](C)C(=O)N[C@@H](CO)C(=O)N[C@@H](Cc1ccccc1)C(=O)N[C@@H](CCC(N)=O)C(=O)N[C@@H](CCCNC(=N)N)C(=O)N[C@@H](C)C(=O)N[C@@H](CCCCN)C(=O)N[C@@H](CO)C(=O)O (H-SFRNGVGTGMKKASFQRAKS-OH)
69%	–	CSCC[C@H](NC(=O)[C@H](C)NC(=O)[C@@H](NC(=O)[C@H](C)NC(=O)[C@@H](NC(=O)CNC(=O)[C@H](CC(N)=O)NC(=O)[C@H](CCCNC(=N)N)NC(=O)[C@H](Cc1ccccc1)NC(=O)[C@@H](N)CO)C(C)C)[C@@H](C)O)C(=O)N[C@@H](CCCCN)C(=O)N[C@@H](CCCCN)C(=O)N[C@@H](C)C(=O)N[C@@H](CO)C(=O)N[C@@H](Cc1ccccc1)C(=O)N[C@@H](CCC(N)=O)C(=O)N[C@@H](CCCNC(=N)N)C(=O)N[C@@H](C)C(=O)N[C@@H](CCCCN)C(=O)N[C@@H](CO)C(=O)O (H-SFRNGVATAMKKASFQRAKS-OH)
184%	0.00676 µM	CSCC[C@H](NC(=O)CNC(=O)[C@@H](NC(=O)CNC(=O)[C@@H](NC(=O)CNC(=O)[C@H](CC(N)=O)NC(=O)[C@H](CCCNC(=N)N)NC(=O)[C@H](Cc1ccccc1)NC(=O)C(C)(C)N)C(C)C)[C@@H](C)O)C(=O)N[C@@H](CCCCN)C(=O)N[C@@H](CCCCN)C(=O)N[C@H](C(=O)N[C@@H](CO)C(=O)N[C@@H](Cc1ccccc1)C(=O)N[C@@H](CCC(N)=O)C(=O)N[C@@H](CCCNC(=N)N)C(=O)N[C@@H](C)C(=O)N[C@@H](CCCCN)C(=O)N[C@@H](CO)C(=O)O)[C@@H](C)O (H-[Aib]FRNGVGTGMKKTSFQRAKS-OH)
164%	0.0234 µM	CSCC[C@H](NC(=O)CNC(=O)[C@@H](NC(=O)[C@@H](C)NC(=O)[C@@H](NC(=O)CNC(=O)[C@H](CC(N)=O)NC(=O)[C@H](CCCNC(=N)N)NC(=O)[C@H](Cc1ccccc1)NC(=O)[C@@H](N)CO)C(C)C)[C@@H](C)O)C(=O)N[C@@H](CCCCN)C(=O)N[C@@H](CCCCN)C(=O)N[C@H](C(=O)N[C@@H](CO)C(=O)N[C@@H](Cc1ccccc1)C(=O)N[C@@H](CCC(N)=O)C(=O)N[C@@H](CCCNC(=N)N)C(=O)N[C@@H](C)C(=O)N[C@@H](CCCCN)C(=O)N[C@@H](CO)C(=O)O)[C@@H](C)O
–	0.158 µM	CSCC[C@H](NC(=O)CNC(=O)[C@@H](NC(=O)CNC(=O)[C@@H](NC(=O)CNC(=O)[C@@H]1CCCN1C(=O)[C@H](CCCNC(=N)N)NC(=O)[C@H](Cc1ccccc1)NC(=O)[C@@H](N)CO)C(C)C)[C@@H](C)O)C(=O)N[C@@H](CCCCN)C(=O)N[C@@H](CCCCN)C(=O)N[C@H](C(=O)N[C@@H](CO)C(=O)N[C@@H](Cc1ccccc1)C(=O)N[C@@H](CCC(N)=O)C(=O)N[C@@H](CCCNC(=N)N)C(=O)N[C@@H](C)C(=O)N[C@@H](CCCCN)C(=O)N[C@@H](CO)C(=O)O)[C@@H](C)O (H-SFRPGVGTGMKKTSFQRAKS-OH)
129%	–	CSCC[C@H](NC(=O)CNC(=O)[C@@H](NC(=O)[C@H](C)NC(=O)[C@@H](NC(=O)CNC(=O)[C@H](CC(N)=O)NC(=O)[C@H](CCCNC(=N)N)NC(=O)[C@H](Cc1ccccc1)NC(=O)[C@@H](N)CO)C(C)C)[C@@H](C)O)C(=O)N[C@@H](CCCCN)C(=O)N[C@@H](CCCCN)C(=O)N[C@H](C(=O)N[C@@H](CO)C(=O)N[C@@H](Cc1ccccc1)C(=O)N[C@@H](CCC(N)=O)C(=O)N[C@@H](CCCNC(=N)N)C(=O)N[C@@H](C)C(=O)N[C@@H](CCCCN)C(=O)N[C@@H](CO)C(=O)O)[C@@H](C)O
175%	0.00912 µM	CSCC[C@H](NC(=O)CNC(=O)[C@@H](NC(=O)CNC(=O)[C@@H](NC(=O)CNC(=O)[C@H](CC(N)=O)NC(=O)[C@H](CCCNC(=N)N)NC(=O)[C@H](Cc1ccccc1)NC(=O)[C@@H](N)CO)C(C)C)[C@@H](C)O)C(=O)N[C@@H](CCCCN)C(=O)N[C@@H](CCCCN)C(=O)N[C@H](C(=O)N[C@@H](CO)C(=O)N[C@@H](Cc1ccccc1)C(=O)N[C@@H](CCC(N)=O)C(=O)N[C@@H](CCCNC(=N)N)C(=O)N[C@@H](C)C(=O)N[C@@H](CCCCN)C(=O)N[C@@H](CO)C(=O)O)[C@@H](C)O [NEUROPEPTIDE S] (H-SFRNGVGTGMKKTSFQRAKS-OH)
182%	0.0263 µM	CSCC[C@H](NC(=O)CNC(=O)[C@@H](NC(=O)CNC(=O)[C@@H](NC(=O)CNC(=O)[C@H](CC(N)=O)NC(=O)[C@H](CCCNC(=N)N)NC(=O)[C@H](Cc1ccccc1)NC(=O)[C@H](C)N)C(C)C)[C@@H](C)O)C(=O)N[C@@H](CCCCN)C(=O)N[C@@H](CCCCN)C(=O)N[C@H](C(=O)N[C@@H](CO)C(=O)N[C@@H](Cc1ccccc1)C(=O)N[C@@H](CCC(N)=O)C(=O)N[C@@H](CCCNC(=N)N)C(=O)N[C@@H](C)C(=O)N[C@@H](CCCCN)C(=O)N[C@@H](CO)C(=O)O)[C@@H](C)O (H-AFRNGVGTGMKKTSFQRAKS-OH)
178%	0.0245 µM	CSCC[C@H](NC(=O)CNC(=O)[C@@H](NC(=O)CNC(=O)[C@@H](NC(=O)[C@H](C)NC(=O)[C@H](CC(N)=O)NC(=O)[C@H](CCCNC(=N)N)NC(=O)[C@H](Cc1ccccc1)NC(=O)[C@@H](N)CO)C(C)C)[C@@H](C)O)C(=O)N[C@@H](CCCCN)C(=O)N[C@@H](CCCCN)C(=O)N[C@H](C(=O)N[C@@H](CO)C(=O)N[C@@H](Cc1ccccc1)C(=O)N[C@@H](CCC(N)=O)C(=O)N[C@@H](CCCNC(=N)N)C(=O)N[C@@H](C)C(=O)N[C@@H](CCCCN)C(=O)N[C@@H](CO)C(=O)O)[C@@H](C)O (H-SFRNAVGTGMKKTSFQRAKS-OH)
14%	–	CSCC[C@H](NC(=O)CNC(=O)[C@@H](NC(=O)C(C)(C)NC(=O)[C@@H](NC(=O)CNC(=O)[C@H](CC(N)=O)NC(=O)[C@H](CCCNC(=N)N)NC(=O)[C@H](Cc1ccccc1)NC(=O)[C@@H](N)CO)C(C)C)[C@@H](C)O)C(=O)N[C@@H](CCCCN)C(=O)N[C@@H](CCCCN)C(=O)N[C@H](C(=O)N[C@@H](CO)C(=O)N[C@@H](Cc1ccccc1)C(=O)N[C@@H](CCC(N)=O)C(=O)N[C@@H](CCCNC(=N)N)C(=O)N[C@@H](C)C(=O)N[C@@H](CCCCN)C(=O)N[C@@H](CO)C(=O)O)[C@@H](C)O (H-SFRNGV[Aib]TGMKKTSFQRAKS-OH)
90%	0.0282 µM	CSCC[C@H](NC(=O)CNC(=O)[C@@H](NC(=O)CNC(=O)[C@@H](NC(=O)[C@@H](C)NC(=O)[C@H](CC(N)=O)NC(=O)[C@H](CCCNC(=N)N)NC(=O)[C@H](Cc1ccccc1)NC(=O)[C@@H](N)CO)C(C)C)[C@@H](C)O)C(=O)N[C@@H](CCCCN)C(=O)N[C@@H](CCCCN)C(=O)N[C@H](C(=O)N[C@@H](CO)C(=O)N[C@@H](Cc1ccccc1)C(=O)N[C@@H](CCC(N)=O)C(=O)N[C@@H](CCCNC(=N)N)C(=O)N[C@@H](C)C(=O)N[C@@H](CCCCN)C(=O)N[C@@H](CO)C(=O)O)[C@@H](C)O (H-SFRN[dA]VGTGMKKTSFQRAKS-OH)
164%	0.0234 µM	CSCC[C@H](NC(=O)[C@H](C)NC(=O)[C@@H](NC(=O)CNC(=O)[C@@H](NC(=O)CNC(=O)[C@H](CC(N)=O)NC(=O)[C@H](CCCNC(=N)N)NC(=O)[C@H](Cc1ccccc1)NC(=O)[C@@H](N)CO)C(C)C)[C@@H](C)O)C(=O)N[C@@H](CCCCN)C(=O)N[C@@H](CCCCN)C(=O)N[C@H](C(=O)N[C@@H](CO)C(=O)N[C@@H](Cc1ccccc1)C(=O)N[C@@H](CCC(N)=O)C(=O)N[C@@H](CCCNC(=N)N)C(=O)N[C@@H](C)C(=O)N[C@@H](CCCCN)C(=O)N[C@@H](CO)C(=O)O)[C@@H](C)O
